Screening data from PubChem BioAssay.
A selection: hits, their analogues and other compounds. The true share with any hit is near 2.3%.
ATG4B inhibitor: ATG4B (human) cysteine protease inhibition; Q9Y4P1; actives 0.51% (n = 340,000); AID 504462; inhibition, % at 8.33 µM; ATG4B cleavage of LC3-PLA2, NBD-HPC fluorescence, 1 h; in the data active means inhibition above about 40%
Target sequence (Q9Y4P1 whole entry, looked up): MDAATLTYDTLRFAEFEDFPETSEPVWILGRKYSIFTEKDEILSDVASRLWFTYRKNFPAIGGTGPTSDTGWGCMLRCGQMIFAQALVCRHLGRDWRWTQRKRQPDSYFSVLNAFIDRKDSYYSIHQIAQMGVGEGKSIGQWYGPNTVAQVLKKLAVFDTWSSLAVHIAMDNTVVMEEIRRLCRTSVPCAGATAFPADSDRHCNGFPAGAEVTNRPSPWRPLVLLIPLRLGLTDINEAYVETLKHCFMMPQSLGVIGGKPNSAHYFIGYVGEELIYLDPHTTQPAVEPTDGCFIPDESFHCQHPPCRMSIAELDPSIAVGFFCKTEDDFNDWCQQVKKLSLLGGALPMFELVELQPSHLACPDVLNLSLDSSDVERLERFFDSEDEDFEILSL
SR-BI DiI inh: inhibitors of mouse SR-BI mediated HDL lipid uptake | ldlA[mSR-BI] CHO cells, DiI-HDL uptake fluorescence, 3 h | inhibition, % at 12.5 µM | actives 0.96% (n = 320,000) | AID 488896;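 active means mean replicate inhibition of at least 70% and a set share of replicates each scoring 70 or more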;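 further: 0% = median of neutral control wells and 100% = median of positive control wells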
CAL PDZ FP-1: CAL PDZ (human) peptide binding inhibition; inhibition, % at 24.9 µM; actives 0.92% (n = 300,000); purified CAL PDZ, TMR-peptide fluorescence polarization, 1 h; Q9HD26;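 active means mean inhibition of at least 30% with at least half of replicates also reaching 30%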;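 further: 0% = DMSO neutral control and 100% = excess unlabeled competitor peptide PRC23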
CAL PDZ FP-2: human CAL PDZ-peptide interaction inhibition; Q9HD26; purified CAL PDZ, TMR-peptide fluorescence polarization, 1 h; inhibition, % at 20 µM; actives 0.02% (n = 330,000); AID 504414;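 active means highest replicate inhibition of at least 40%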;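 further: plate controls were DMSO neutral control wells for no effect and unlabeled competitor peptide control wells for full effect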
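Control set: unlabelled peptide and DMSO controls / Material: purified CerCALP PDZ construct / Timing: 1 h incubation at room temperature before polarization reading / Doses: 20 µM, one dose / Detection: fluorescence polarization (mP)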
SR-BI DiI-HDL act: activators of SR-BI mediated HDL lipid uptake | activation, % at 12.5 µM | actives 0.096% (n = 320,000) | CHO ldlA[mSR-BI] cells, DiI-HDL uptake fluorescence, 3 h; 100 = double the neutral-control signal;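 active means mean replicate activation of at least 60% and every replicate at or above 60%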;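 further: 0% = median plate neutral-control signal and 100% = twice that signal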
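System: LDL receptor-deficient CHO ldlA cells overexpressing murine SR-BI | Timing: 3 h uptake period with compound, 37 °C | Medium: HEPES-buffered (25 mM, pH 7.4) F12 plus 0.5% BSA | Dosing: Single-point compound dose | Signal: Bottom-read fluorescence, 550/595 nm | Read-out: Retained DiI signal reflecting DiI-HDL uptake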
Numbers without * were called inactive; nt = no result shown; + = active, no number.

SMILES	ATG4B inhibitor	SR-BI DiI inh	CAL PDZ FP-1	CAL PDZ FP-2	SR-BI DiI-HDL act
C/C(C/C(C)=C1/SC(=S)NC1=O)=C1\SC(=S)NC1=O	67.6*	-8.3	-7.6	0.1	8.3
CC(C)Oc1ccc(C(=O)Nc2ccc(N3CCCC3)cc2)cc1	17.1	75.2*	0.8	-0.5	-75.1
CCOC(=O)C(Cc1ccccc1)C(=O)Nc1nccs1 (stereo not given)	-10.6	12.1	-1.6	0.7	-12.1
COc1ccc(COC(=O)c2ccc(Cl)c(S(=O)(=O)N3CC(C)OC(C)C3)c2)cc1 (stereo not given)	-8.4	53.0	-2.0	-1.5	-53.0
Cc1c(C(=O)N2CCN(c3ccc(F)cc3)CC2)sc2nc3n(c(=O)c12)CCC3	1.7	13.3	86.1*	0.1	-13.3
COCCCNC(=O)C1CC(=O)OC1c1ccc(OC)c(OC)c1 (stereo not given)	-11.2	-20.2	42.5*	0.8	20.2
Cc1nc(C(=O)Nc2ccc(Cl)cc2)sc1C1(C)CC(c2cccc([N+](=O)[O-])c2)=NO1 (stereo not given)	7.1	77.1*	0.1	-0.3	-77.1
CN(Cc1nc(-c2ccccc2)no1)C(=O)c1ccc2c(c1)OCO2	0.3	-34.0	0.6	-2.9	34.0
CN(C)S(=O)(=O)c1cccc(NC(=O)c2ccc(S(=O)(=O)N3CCCCC3)cc2)c1	0.5	21.7	9.2	-1.4	-21.7
O=C(CCCN1C(=O)S/C(=C\c2ccccc2)C1=O)NNC(=O)c1ccccc1O	-0.5	22.8	3.4	-0.5	-22.8
COc1cc(/C=N/NC(=O)c2cc(C)oc2C)ccc1OCc1ccccc1	3.3	78.7*	-3.0	-0.8	-78.7
CC(C)Oc1cccc(C(=O)C2CCCN(C(=O)CCn3cnnn3)C2)c1 (stereo not given)	-11.4	11.0	77.3*	-0.7	-11.0
COc1ccc(-c2coc3cc(OC(C)=O)ccc3c2=S)cc1	-1.8	13.1	-1.7	-1.4	-13.1
CCOC(=O)N1CCC2CC1c1cc(-c3cccc(OC)c3)ccc12 (stereo not given)	3.7	9.3	-4.3	0.7	-9.3
Cc1cc(C(=O)NNC(=O)Nc2cccc(C(F)(F)F)c2)no1	6.7	-13.1	-2.7	0.0	13.1
Cc1cccn2c(=O)c(/C=C(\C#N)C(=O)NCc3ccco3)c(N3CCCCCC3)nc12	24.4	nt	nt	nt	nt
Cc1[nH]c2ccccc2c1/C=N/Nc1nc(N2CCCCC2)nc(N2CCCCC2)n1	-0.2	90.6*	-9.8	-2.6	-90.6
CCN(Cc1ccc(N(C)C)cc1)C(C)C(=O)Nc1ccc(S(=O)(=O)N2CCCC2)cc1 (stereo not given)	2.8	-11.9	59.7*	-0.5	11.9
COc1ccccc1N1CCN(CC(=O)Nc2cccc(F)c2)CC1	7.3	16.6	-2.8	-0.1	-16.6
Cc1nn(-c2ccc(Cl)cc2)c(=O)c2ccccc12	-0.7	16.5	-2.6	-5.7	-16.5
CCn1c(COc2cccc3ccccc23)nnc1SCC(N)=O	10.4	10.0	51.6*	-1.1	-10.0
COc1ccc(NC(=O)CSc2nnc(-c3ccoc3C)n2CCc2ccccc2)cc1	-11.0	9.3	102.6*	nt	-9.3
CCCCOc1ccccc1N1CCN(CCCN2C(=O)C3CCCN3C2=O)CC1 (stereo not given)	-1.5	-3.0	32.5*	nt	3.0
O=C(O)CSCCOc1ccc(OCCSCC(=O)O)cc1	-7.2	5.1	-0.9	0.8	-5.1
Cc1ccccc1NC(=O)c1ccccc1NC(=O)c1ccco1	4.9	28.9	1.4	-1.4	-28.9
SMILES	ATG4B inhibitor	SR-BI DiI inh	CAL PDZ FP-1	CAL PDZ FP-2	SR-BI DiI-HDL act
Cc1ccc(CN(C)C(=O)C2CCC(=O)N(C3CCCCCC3)C2)cc1 (stereo not given)	-10.7	3.1	39.3*	-0.3	-3.1
Cc1ccc(S(=O)(=O)Nc2cc(Cl)ccc2-n2cncn2)cc1	-7.5	-22.7	-5.6	-0.8	22.7
CCN=C1S/C(=C\c2cc(Cl)c(OC)c(OC)c2)C(=O)N1CC	2.2	77.1*	3.6	-0.3	-77.1
CNC(=O)COC(=O)C1CCN(S(=O)(=O)c2ccc3c(c2)OCCO3)CC1	7.6	6.8	nt	1.0	-6.8
CC[N+]1(C)CC2CCC(C)(C1)C2(C)C (stereo not given)	-10.8	-8.0	-2.0	-1.2	16.9
Cc1[nH]c(=O)[nH]c(=O)c1/C=C/C(=O)O	6.8	-3.6	69.8*	-1.1	3.6
CCOC(=O)c1ccc(S(=O)(=O)N2CCN(C(=O)c3cccc(S(=O)(=O)N4CC(C)OC(C)C4)c3)CC2)cc1 (stereo not given)	-5.4	6.2	0.9	-0.9	-6.2
Cc1c(C(=O)N2CCN(c3ccccc3)CC2)sc2nc3n(c(=O)c12)CCC3	5.2	8.4	0.1	-2.5	-8.4
CCOc1ccc2oc(C(=O)N(C)CCc3ccc(OC)c(OC)c3)c(C)c2c1	-54.3	35.3	-0.1	-0.2	-35.3
C/C(CC(=O)Nc1ccc2c(c1)OCCO2)=N\NC(=O)COc1ccc(Cl)c(C)c1	-9.3	16.1	47.3*	-1.9	-16.1
COc1ccc(/C=C/c2cc(C(F)(F)F)[nH]c(=O)n2)cc1OC	1.1	-41.0	1.3	-1.0	41.0
CN(C)S(=O)(=O)c1cccc(C(=O)NC2CCCc3ccccc32)c1 (stereo not given)	0.6	nt	1.4	-1.7	nt
O=C(c1cc(COc2ccc3c(c2)CCCC3)on1)N1CCCC1	nt	-20.5	-0.4	-2.8	20.5
COc1cc2oc3ccccc3c(=O)c2cc1OC	-6.5	31.2	6.4	-1.9	-31.2
C=CCOc1ccc(C2C(C(=O)c3ccco3)=C(O)C(=O)N2c2nnc(C)s2)cc1 (stereo not given)	-1.6	-18.1	-5.5	-0.5	18.1
CC(C)OC(=O)C(C(=O)C(F)(F)F)c1cc(NS(=O)(=O)c2ccc3ccccc3c2)c2ccccc2c1O (stereo not given)	50.9*	8.2	nt	-2.4	-8.2
CCOC(=O)[C@H]1[C@H]2COc3ccc(OC)cc3[C@@H]2N2C(=O)c3cc(F)c(F)cc3NC(=O)[C@@]12C	-6.2	-9.4	-0.5	-1.1	9.4
CS(=O)(=O)c1cccc(C(=O)Nc2cccc(S(=O)(=O)N3CCCC3)c2)c1	-5.9	82.5*	-6.1	-2.6	-82.5
O=C1C2C3CCC(C3)C2C(=O)N1c1ccc2ccccc2c1 (stereo not given)	-3.3	-6.0	61.8*	-1.3	6.0
COc1cc(C(=O)Nc2cccc(NC(=O)c3cccs3)c2)cc(OC)c1OC	-4.5	78.5*	-6.7	-4.3	-78.5
COc1ccc(NC(=O)c2cc(C3CC3)nc3c2cnn3C(C)C)cc1OC	-3.4	74.3*	-1.3	-0.8	-74.3
Cc1ccnc(NC(=O)COc2c(C)cc(C)cc2[N+](=O)[O-])c1	3.5	97.8*	-3.2	-0.2	-97.8
Cc1cc(N=Cc2c(O)n(-c3ccc4c(c3)OCO4)c(=O)c3ccccc23)ccn1	-25.6	-12.5	35.4*	-1.1	12.5
CN(/N=C\c1ccc(O)c(O)c1)c1nc(-c2ccccc2)cc(-c2ccccc2)n1	-9.1	112.0*	-4.1	-2.4	-112.0
